Experimental data collected from several papers.
Each line is one published result; the experiments were not run side by side.
Target: Testis-specific serine/threonine-protein kinase 3 (TSSK3, Homo sapiens, UniProt Q96PN8)
Sequence (Q96PN8 1-268, as in one of the studies): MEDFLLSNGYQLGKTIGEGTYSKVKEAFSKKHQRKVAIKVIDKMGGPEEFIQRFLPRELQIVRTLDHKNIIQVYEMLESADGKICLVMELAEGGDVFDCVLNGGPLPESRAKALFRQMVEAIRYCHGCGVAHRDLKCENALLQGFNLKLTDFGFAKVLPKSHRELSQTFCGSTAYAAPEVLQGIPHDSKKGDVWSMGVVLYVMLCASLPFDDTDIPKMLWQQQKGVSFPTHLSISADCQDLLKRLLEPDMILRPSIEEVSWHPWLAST

CSc1cccnc1N1CCN(Cc2nc3ccccc3[nH]2)CC1
remaining binding (cell-free assay; competition with immobilised ligand; 1 µM): 98%

CN1CC(Oc2cnc(C#N)cc2-c2ccn3nc(NC(=O)C4CC4)cc3c2)C1
inhibition (enzyme activity; inhibitor; 1 µM): -3%

CC(C)(O)[C@H]1CC[C@H](Nc2ccc3ncc(-c4cccc(C(F)(F)F)c4)n3n2)CC1
remaining activity (enzyme activity; inhibitor; 1 µM): 110%

Cc1ccc(C(=O)Nc2ccc(CN3CCN(C)CC3)c(C(F)(F)F)c2)cc1C#Cc1cnc2cccnn12
remaining activity (enzyme activity; inhibitor; 23.5 nM): 84%

CO[C@H]1CC[C@H](CNc2ccc(S(=O)(=O)NC(=O)c3ccc(N4CCN(CC5=C(c6ccc(Cl)cc6)CC(C)(C)CC5)CC4)cc3Oc3cnc4[nH]ccc4c3)cc2[N+](=O)[O-])CC1
remaining binding (cell-free assay; competition with immobilised ligand; 1 µM): 70%

O=C(Nc1cnn(-c2csc(C(=O)NC3COC3)c2)c1)Nc1ccccc1Cl
remaining activity (enzyme activity; inhibitor; 5 µM): 97.7%

COc1cc(Cl)c(C(=O)N[C@@H](CN[C@H]2CC[C@@H](N)CC2)Cc2ccc(C#N)cc2)cc1-c1ccc(CN[C@H](C)c2ccc(C)cc2)o1
remaining activity (enzyme activity; inhibitor; 1 µM): 97%

Nc1ncnc2occ(-c3ccc(NC(=O)Nc4cc(C(F)(F)F)ccc4F)cc3)c12
remaining signal (cell-free assay; inhibitor; 20 µM): 39%

Cc1sc(C(=O)NC2COC2)cc1-n1cc(NC(=O)Nc2c(F)cccc2Cl)cn1
remaining activity (enzyme activity; inhibitor; 10 µM): 100%

CC1CCCN1c1nccc(-c2cnn3ncccc23)n1 (stereo not shown)
remaining binding (binding; 1 µM): 99%
